From ChEMBL document CHEMBL3244217, “Metabolism of cis-delta4-15(S)-15-methylprostaglandin F1alpha methyl ester in the rat” (J Med Chem, 1978) come the findings set out here.

The structures appear in SMILES notation.

Common to all, as to design: dose 0.28 mg/kg, route oral
The test system of series [1] is Rattus norvegicus. The series is described as follows: Drug level in Sprague-Dawley rat treated with [3H]-cis-delta4-15(S)-15-methylprostaglandin F1alpha methyl ester at 0.28 mg/kg, po assessed compound formation. Conditions: in vivo. The class given is ADME, organism-based.
For series [2], the system named is Rattus norvegicus. The series is described as follows: Drug metabolism in Sprague-Dawley rat assessed as metabolite 5 ((4aR,5R,6R,7aS)-6-hydroxy-5-((S)-3-hydroxy-3-methyloct-1-enyl)hexahydrocyclopenta[b]pyran-2(3H)-one) formation at 0.28 mg/kg, po administered as single dose. Conditions: in vivo. The class given is ADME, organism-based. The gist of the method: (§1)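 Urine was extracted on an Amberlite XAD-2 column and partially purified by silicic acid chromatography. Components were then separated by reversed-phase partition chromatography on Sephadex LH-20 (isooctyl alcohol–chloroform–methanol–water, 15:15:114:86), collecting 9-mL fractions. Identification used GC with radioactivity monitoring (3.8% UCW-98, 200 °C) and GC-MS of methyl ester, O-methoxime and trimethylsilyl derivatives; silylation was at 50 °C for 1 h.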

Series [3] in a line: Drug excretion in Sprague-Dawley rat urine at 0.28 mg/kg, po administered as single dose within 74 hrs relative to control. The class given is ADME, organism-based. As to conditions: read-out: Drug excretion. The gist of the method: (§2)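 Four female Sprague-Dawley rats (Upjohn strain), about 200 g, were fasted overnight and each given one 0.28-mg oral dose of tritium-labeled drug (1.24 × 10^7 dpm) in distilled water by gastric tube. They were then kept in metabolism cages with free food and water, and urine and feces were collected at intervals. Radioactivity was read by liquid scintillation with external-standard quench correction. Urine aliquots (0.2 mL) were counted directly; feces were homogenized in water and aliquots dried and combusted before counting.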

Series [4] in a line: Drug excretion in Sprague-Dawley rat feces at 0.28 mg/kg, po administered as single dose within 74 hrs relative to control. In kind it is ADME, organism-based. As to conditions: faeces, read-out: Drug excretion. An outline of the steps: as §2
In series [5] the test system is Rattus norvegicus. In words: Toxicity in Sprague-Dawley rat assessed as depression at 0.28 mg/kg, po up to 1 to 3 days. As to conditions: in vivo. The class given is organism-based. An outline of the steps: (§3)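 Fifteen rats were kept in metabolism cages for 17 days. Each morning they received an oral dose of 0.25 mg of tritium-labelled drug (1 × 10^7 dpm). The animals were watched for side effects, including depression, diarrhoea, faecal staining of the abdomen and mortality, over the chronic dosing period.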

Series [6] concerns Rattus norvegicus. In words: Toxicity in Sprague-Dawley rat assessed as diarrhea at 0.28 mg/kg, po up to 1 to 3 days. As to conditions: in vivo. In kind it is organism-based. An outline of the steps: as §3
Series [7] concerns Rattus norvegicus. The series is described as follows: Toxicity in Sprague-Dawley rat assessed as fecal stained abdominal area at 0.28 mg/kg, po up to 1 to 3 days. In kind it is organism-based, Abdomen. As to conditions: in vivo. The gist of the method:
as §3

The subject of series [8] is Rattus norvegicus. The series is described as follows: Toxicity in Sprague-Dawley rat assessed as mortality at 0.28 mg/kg, po. The class given is organism-based. Conditions: in vivo. The gist of the method: as §3
Series [9] relates to Rattus norvegicus. In words: Toxicity in Sprague-Dawley rat assessed as depression at 0.28 mg/kg, po after 3 days. In kind it is organism-based. Conditions: in vivo, 72 h.
The test system of series [10] is Rattus norvegicus. The series is described as follows: Toxicity in Sprague-Dawley rat assessed as diarrhea at 0.28 mg/kg, po after 3 days. In kind it is organism-based. As to conditions: in vivo, 72 h.
Series [11] relates to Rattus norvegicus. The series is described as follows: Toxicity in Sprague-Dawley rat assessed as fecal stained abdominal area at 0.28 mg/kg, po after 3 days. As to conditions: in vivo, 72 h. In kind it is organism-based, Abdomen.
Series [12] relates to Rattus norvegicus. In words: Drug metabolism in Sprague-Dawley rat assessed as metabolite 2 (cis-delta4-15-methylprostaglandin F1alpha) formation at 0.28 mg/kg, po administered as single dose. In kind it is ADME, organism-based. As to conditions: in vivo. An outline of the steps:
as §1

In series [13] the test system is Rattus norvegicus. In words: Drug metabolism in Sprague-Dawley rat assessed as metabolite 3 (15-methyl-2,3-dinorprostaglandin F1alpha) formation at 0.28 mg/kg, po administered as single dose. In kind it is ADME, organism-based. As to conditions: in vivo. An outline of the steps:
as §1

Series [14] deals with Rattus norvegicus. In words: Drug metabolism in Sprague-Dawley rat assessed as metabolite 4 (15-methyl-2,3,4,5-tetranorprostaglandin F1alpha) formation at 0.28 mg/kg, po administered as single dose. The class given is ADME, organism-based. Conditions: in vivo. An outline of the steps: as §1

For the molecule `CCCCC[C@](C)(O)/C=C/[C@@H]1[C@@H](CCCCC(=O)O)[C@@H](O)C[C@H]1O`, the Drug metabolism entry in [1] is “metabolite_detected”.

On to `[3H]O[C@H]1C[C@@H](O)[C@H](/C=C/[C@@](C)(O)CCCCC)[C@H]1CC/C=C\CCC(=O)OC`, for which the Drug metabolism entry in series [2], in series [12], in series [13] and in [14] was “metabolite_detected” each time. In addition, the dose excreted at 74 h in [3] turned out to be 30%; in series [4], 38%. Besides, the Activity result is “Toxic” in [5]; “Toxic” in [6]; “Toxic” in series [7]; “Non-toxic” in series [8]; “Non-toxic” in series [9]; “Non-toxic” in [10]. For the same molecule, in [11], the Activity result is “Non-toxic”.

Take `CCCCC[C@](C)(O)/C=C/[C@@H]1[C@@H](CC/C=C\CCC(=O)O)[C@@H](O)C[C@H]1O`: the Drug metabolism entry in series [1] was “metabolite_detected”.

With `CCCCC[C@](C)(O)/C=C/[C@@H]1[C@H]2CCC(=O)O[C@H]2C[C@H]1O`, the Drug metabolism entry in series [1] is “metabolite_detected”.

Consider `CCCCC[C@](C)(O)/C=C/[C@@H]1[C@@H](CCC(=O)O)[C@@H](O)C[C@H]1O`, for which, in series [1], the Drug metabolism entry is reported as “metabolite_detected”.
